Measurements published in ChEMBL document CHEMBL1155415, “Synthesis, characterization, and in vitro antimicrobial activities of 5-alkenyl/hydroxyalkenyl-2-phenylamine-1,3,4-oxadiazoles and thiadiazoles” (2010).
Values after ≈ are worked out from the molar mass of the structure shown.

What was measured:
Format in all cases: functional
[1] = test system: Escherichia coli; test: Antibacterial activity against Escherichia coli ATCC 25922 after 24 hrs by two fold dilution technique; conditions: ATCC 25922, 24 h
In short: (§1)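 Broth dilution MIC. Nutrient broth held log two-fold serial dilutions of compound and was inoculated with about 5 × 10⁵ c.f.u./ml of actively dividing bacteria. Incubation was 24 h at 37 °C, with growth checked visually and spectrophotometrically. MIC is the lowest concentration arresting growth.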

[2] = test system: Streptococcus pyogenes; test: Antibacterial activity against Streptococcus pyogenes after 24 hrs by two fold dilution technique; in short: as §1
[3] = test system: Candida albicans; test: Antifungal activity against Candida albicans after 48 hrs by disk diffusion method
In short: (§2)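 Agar well diffusion with compounds in DMSO. The dish was lawned with a saline spore suspension, excess decanted, and dried 1 h at 37 °C. Wells were punched. Read-out: inhibition zone in mm. Griseofulvin served as standard and DMSO as negative control.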

[4] = test system: Candida albicans; test: Ratio of MFC to MIC for Candida albicans
In short: (§3)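 MFC: 0.1 ml from each MIC tube was spread on agar and colonies were counted after 48 h at 35 °C. MFC is the lowest concentration killing 99.9% of the inoculum. The MFC/MIC ratio was then calculated to classify activity as fungistatic or fungicidal.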

[5] = test system: Klebsiella pneumoniae; test: Antibacterial activity against Klebsiella pneumoniae after 18 to 24 hrs
[6] = test system: Staphylococcus aureus; test: Antibacterial activity against Staphylococcus aureus ATCC 25923 after 18 to 24 hrs
[7] = test system: Candida albicans; test: Antifungal activity against Candida albicans after 48 hrs by two fold dilution technique
In short: (§4)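 Broth MIC. Broth with log two-fold serial dilutions of compound was inoculated with about 1.6 × 10⁴–6 × 10⁴ c.f.u./ml of fungus and incubated 48 h at 35 °C. MIC is the lowest concentration arresting fungal growth.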

[8] = test system: Talaromyces marneffei; test: Antifungal activity against Penicillium marneffei after 48 hrs by disk diffusion method; in short: as §2
[9] = test system: Talaromyces marneffei; test: Ratio of MFC to MIC for Penicillium marneffei; in short: as §3
[10] = test system: Aspergillus fumigatus; test: Antifungal activity against Aspergillus fumigatus after 48 hrs by two fold dilution technique; in short: as §4
[11] = test system: Pseudomonas aeruginosa; test: Antibacterial activity against Pseudomonas aeruginosa ATCC 27853 after 18 to 24 hrs
[12] = test system: Trichophyton mentagrophytes; test: Antifungal activity against Trichophyton mentagrophytes after 48 hrs by two fold dilution technique; in short: as §4
[13] = test system: Klebsiella pneumoniae; test: Antibacterial activity against Klebsiella pneumoniae after 24 hrs by two fold dilution technique; in short: as §1
[14] = test system: Escherichia coli; test: Antibacterial activity against Escherichia coli ATCC 25922 after 24 hrs by disc diffusion method
In short: (§5)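 Agar disc diffusion. A standard inoculum of […] c.f.u./ml (0.5 McFarland) was spread evenly on agar. 6 mm Whatman no. 1 paper discs, dry-heat sterilized (140 °C, 1 h), were soaked in test compound and placed on nutrient agar. Plates were inverted and incubated 24 h at 37 °C. Read-out: diameter of the inhibition zone.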

[15] = test system: Trichophyton mentagrophytes; test: Antifungal activity against Trichophyton mentagrophytes after 48 hrs by disk diffusion method; in short: as §2
[16] = test system: Escherichia coli; test: Antibacterial activity against Escherichia coli ATCC 25922 after 18 to 24 hrs
[17] = test system: Aspergillus fumigatus; test: Ratio of MFC to MIC for Aspergillus fumigatus; in short: as §3
[18] = test system: Pseudomonas aeruginosa; test: Antibacterial activity against Pseudomonas aeruginosa ATCC 27853 after 24 hrs by disc diffusion method; in short: as §5
[19] = test system: Klebsiella pneumoniae; test: Antibacterial activity against Klebsiella pneumoniae after 24 hrs by disc diffusion method; in short: as §5
[20] = test system: Aspergillus fumigatus; test: Antifungal activity against Aspergillus fumigatus after 48 hrs by disk diffusion method; in short: as §2
[21] = test system: Staphylococcus aureus; test: Antibacterial activity against Staphylococcus aureus ATCC 25923 after 24 hrs by disc diffusion method; in short: as §5
[22] = test system: Streptococcus pyogenes; test: Antibacterial activity against Streptococcus pyogenes after 18 to 24 hrs
[23] = test system: Streptococcus pyogenes; test: Antibacterial activity against Streptococcus pyogenes after 24 hrs by disc diffusion method; in short: as §5
[24] = test system: Staphylococcus aureus; test: Antibacterial activity against Staphylococcus aureus ATCC 25923 after 24 hrs by two fold dilution technique; conditions: ATCC 25923, 24 h; in short: as §1
[25] = test system: Pseudomonas aeruginosa; test: Antibacterial activity against Pseudomonas aeruginosa ATCC 27853 after 24 hrs by two fold dilution technique; conditions: ATCC 27853, 24 h; in short: as §1
[26] = test system: Talaromyces marneffei; test: Antifungal activity against Penicillium marneffei after 48 hrs by two fold dilution technique; in short: as §4
[27] = test system: Trichophyton mentagrophytes; test: Ratio of MFC to MIC for Trichophyton mentagrophytes; in short: as §3

Row | SMILES | MIC [1] [µg/mL] | MIC [2] [µg/mL] | diameter of the inhibition zone (DIZ) [3] [mm] | Ratio [4] | MBC [5] [µg/mL] | MBC [6] [µg/mL] | MFC [7] [µg/mL] | MIC [7] [µg/mL] | diameter of the inhibition zone (DIZ) [8] [mm] | Ratio [9] | MFC [10] [µg/mL] | MIC [10] [µg/mL] | MBC [11] [µg/mL] | MFC [12] [µg/mL] | MIC [12] [µg/mL] | diameter of the inhibition zone (DIZ) [15] [mm] | Ratio [17] | diameter of the inhibition zone (DIZ) [20] [mm] | MFC [26] [µg/mL] | MIC [26] [µg/mL] | also measured
1 | CCCCCCC(O)C/C=C\CCCCCCCc1nnc(Nc2ccccc2)s1 (stereo unspecified) | 6.5 (≈ 15.1 µM) | 6.25 (≈ 14.5 µM) | 25.1 | 2 | 6.25 (≈ 14.5 µM) | 12.5 (≈ 29.1 µM) | 25 (≈ 58.2 µM) | 12.5 (≈ 29.1 µM) | 15.1 | 2 | 50 (≈ 116 µM) | 12.5 (≈ 29.1 µM) | 12.5 (≈ 29.1 µM) | 25 (≈ 58.2 µM) | 12.5 (≈ 29.1 µM) | 18.9 | 4 | 22.4 | 50 (≈ 116 µM) | 25 (≈ 58.2 µM) | MIC [13]: 6.25 µg/mL (≈ 14.5 µM); diameter of the inhibition zone (DIZ) [14]: 25.5 mm; MBC [16]: 12.5 µg/mL (≈ 29.1 µM); diameter of the inhibition zone (DIZ) [18]: 29.2 mm; diameter of the inhibition zone (DIZ) [19]: 22.7 mm; diameter of the inhibition zone (DIZ) [21]: 21.6 mm; MBC [22]: 12.5 µg/mL (≈ 29.1 µM); diameter of the inhibition zone (DIZ) [23]: 22.9 mm; MIC [24]: 6.25 µg/mL (≈ 14.5 µM); MIC [25]: 6.25 µg/mL (≈ 14.5 µM)
2 | CCCCCCCC/C=C\CCCCCCCc1nnc(Nc2ccccc2)o1 | 12.5 (≈ 31.4 µM) | 25 (≈ 62.9 µM) | 26.1 | 4 | 50 (≈ 126 µM) | 50 (≈ 126 µM) | 25 (≈ 62.9 µM) | 6.25 (≈ 15.7 µM) | 15.9 | 4 | 12.5 (≈ 31.4 µM) | 6.25 (≈ 15.7 µM) | 50 (≈ 126 µM) | 25 (≈ 62.9 µM) | 12.5 (≈ 31.4 µM) | 20.2 | 2 | 23.1 | 25 (≈ 62.9 µM) | 6.25 (≈ 15.7 µM) | Ratio [27]: 2; MIC [13]: 12.5 µg/mL (≈ 31.4 µM); diameter of the inhibition zone (DIZ) [14]: 17.5 mm; MBC [16]: 50 µg/mL (≈ 126 µM); diameter of the inhibition zone (DIZ) [18]: 19.3 mm; diameter of the inhibition zone (DIZ) [19]: 14.9 mm; diameter of the inhibition zone (DIZ) [21]: 15.3 mm; MBC [22]: 25 µg/mL (≈ 62.9 µM); diameter of the inhibition zone (DIZ) [23]: 15.6 mm; MIC [24]: 12.5 µg/mL (≈ 31.4 µM); MIC [25]: 12.5 µg/mL (≈ 31.4 µM)
3 | C=CCCCCCCCCc1nnc(Nc2ccccc2)s1 | 25 (≈ 79.2 µM) | 25 (≈ 79.2 µM) | 19.5 | 2 | 50 (≈ 158 µM) | 25 (≈ 79.2 µM) | 50 (≈ 158 µM) | 25.5 (≈ 80.8 µM) | 10.2 | 4 | 100 (≈ 317 µM) | 25 (≈ 79.2 µM) | 25 (≈ 79.2 µM) | 50 (≈ 158 µM) | 25 (≈ 79.2 µM) | 14.1 | 4 | 16.5 | 100 (≈ 317 µM) | 25 (≈ 79.2 µM) | Ratio [27]: 2; MIC [13]: 25 µg/mL (≈ 79.2 µM); diameter of the inhibition zone (DIZ) [14]: 15.2 mm; MBC [16]: 100 µg/mL (≈ 317 µM); diameter of the inhibition zone (DIZ) [18]: 17.2 mm; diameter of the inhibition zone (DIZ) [19]: 12.8 mm; diameter of the inhibition zone (DIZ) [21]: 13.1 mm; MBC [22]: 50 µg/mL (≈ 158 µM); diameter of the inhibition zone (DIZ) [23]: 13.5 mm; MIC [24]: 12.5 µg/mL (≈ 39.6 µM); MIC [25]: 12.5 µg/mL (≈ 39.6 µM)
4 | CCCCC/C=C\CC[C@H](O)CCCCCCCc1nnc(Nc2ccccc2)o1 | 6.25 (≈ 15.1 µM) | 6.25 (≈ 15.1 µM) | 23.2 | 2 | 25 (≈ 60.4 µM) | 12.5 (≈ 30.2 µM) | 25 (≈ 60.4 µM) | 12.5 (≈ 30.2 µM) | 16.3 | 4 | 50 (≈ 121 µM) | 25 (≈ 60.4 µM) | 50 (≈ 121 µM) | 50 (≈ 121 µM) | 25 (≈ 60.4 µM) | 18.7 | 2 | 21.6 | 100 (≈ 242 µM) | 25 (≈ 60.4 µM) | Ratio [27]: 2; MIC [13]: 6.25 µg/mL (≈ 15.1 µM); diameter of the inhibition zone (DIZ) [14]: 21.6 mm; MBC [16]: 25 µg/mL (≈ 60.4 µM); diameter of the inhibition zone (DIZ) [18]: 19.4 mm; diameter of the inhibition zone (DIZ) [19]: 20.2 mm; diameter of the inhibition zone (DIZ) [21]: 21.1 mm; MBC [22]: 25 µg/mL (≈ 60.4 µM); diameter of the inhibition zone (DIZ) [23]: 20.1 mm; MIC [24]: 12.5 µg/mL (≈ 30.2 µM); MIC [25]: 6.25 µg/mL (≈ 15.1 µM)
5 | CCCCC/C=C\CCC(O)CCCCCCCc1nnc(Nc2ccccc2)s1 (stereo unspecified) | 6.25 (≈ 14.5 µM) | 6.25 (≈ 14.5 µM) | 24.9 | 2 | 6.25 (≈ 14.5 µM) | 12.5 (≈ 29.1 µM) | 50 (≈ 116 µM) | 25 (≈ 58.2 µM) | 15.2 | 4 | 50 (≈ 116 µM) | 25 (≈ 58.2 µM) | 25 (≈ 58.2 µM) | 100 (≈ 233 µM) | 25 (≈ 58.2 µM) | 19 | 2 | 21.8 | 100 (≈ 233 µM) | 25 (≈ 58.2 µM) | Ratio [27]: 4; MIC [13]: 6.25 µg/mL (≈ 14.5 µM); diameter of the inhibition zone (DIZ) [14]: 22.9 mm; MBC [16]: 12.5 µg/mL (≈ 29.1 µM); diameter of the inhibition zone (DIZ) [18]: 25.9 mm; diameter of the inhibition zone (DIZ) [19]: 19.9 mm; diameter of the inhibition zone (DIZ) [21]: 20.8 mm; MBC [22]: 25 µg/mL (≈ 58.2 µM); diameter of the inhibition zone (DIZ) [23]: 21.1 mm; MIC [24]: 6.25 µg/mL (≈ 14.5 µM); MIC [25]: 6.25 µg/mL (≈ 14.5 µM)
6 | COC1=CC(=O)C[C@@H](C)[C@]12Oc1c(Cl)c(OC)cc(OC)c1C2=O [GRISEOFULVIN] | – | – | 30 | 2 | – | – | 12.5 (≈ 35.4 µM) | 6.25 (≈ 17.7 µM) | 20 | 2 | 12.5 (≈ 35.4 µM) | 6.25 (≈ 17.7 µM) | – | 12.5 (≈ 35.4 µM) | 6.25 (≈ 17.7 µM) | 24 | 2 | 27 | 12.5 (≈ 35.4 µM) | 6.25 (≈ 17.7 µM) | Ratio [27]: 2
7 | C=CCCCCCCCCc1nnc(Nc2ccccc2)o1 | 12.5 (≈ 41.7 µM) | 12.5 (≈ 41.7 µM) | 24.2 | 2 | 25 (≈ 83.5 µM) | 25 (≈ 83.5 µM) | 50 (≈ 167 µM) | 25 (≈ 83.5 µM) | 15.2 | 2 | 100 (≈ 334 µM) | 25 (≈ 83.5 µM) | 50 (≈ 167 µM) | 50 (≈ 167 µM) | 12.5 (≈ 41.7 µM) | 16.9 | 4 | 20.8 | 25 (≈ 83.5 µM) | 12.5 (≈ 41.7 µM) | Ratio [27]: 4; MIC [13]: 12.5 µg/mL (≈ 41.7 µM); diameter of the inhibition zone (DIZ) [14]: 19.8 mm; MBC [16]: 50 µg/mL (≈ 167 µM); diameter of the inhibition zone (DIZ) [18]: 17.3 mm; diameter of the inhibition zone (DIZ) [19]: 16.8 mm; diameter of the inhibition zone (DIZ) [21]: 17.7 mm; MBC [22]: 50 µg/mL (≈ 167 µM); diameter of the inhibition zone (DIZ) [23]: 18 mm; MIC [24]: 6.25 µg/mL (≈ 20.9 µM); MIC [25]: 12.5 µg/mL (≈ 41.7 µM)
